In ChEMBL document CHEMBL1122554, “Synthesis and antitumor activity of tropolone derivatives” (1984):
≈ marks a conversion by molar mass, not a printed value.

Experiments:
Assay type in all cases: functional
[1] = system: KB; assay: In vitro inhibitory activity against growth of KB cells derived from human epidermoid carcinoma of the mouth; conditions: for IC50: Homo sapiens, KB, read-out: ID50 (the source's name)
Procedure, shortened: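 KB human epidermoid carcinoma cells grown at 37 °C in 5% CO2–95% air and seeded at 2100 cells/cm². After 24 h the medium was changed and graded drug (0.3–100 µg/mL) added, two dishes per concentration. After 48 h of exposure, cells were trypsinized and counted by Coulter counter. IC50 was read from a plot of log concentration vs. growth rate (% of control).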

[2] = system: Mus musculus; assay: In vivo antitumor activity was measured in mice (P388 leukemia) at dose 100 mg/kg after intraperitoneal administration
Procedure, shortened: (§1)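 Groups of six CDF1 mice were inoculated ip with 10⁶ P388 leukemia cells. Ip drug dosing began 24 h later, given once daily for 1 and 5 days. %T/C = median survival time of the treated group ÷ median survival time of the tumor control group × 100.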

[3] = system: Mus musculus; assay: In vivo antitumor activity was measured in mice (P388 leukemia) at dose 400 mg/kg after intraperitoneal administration; procedure, shortened: as §1
[4] = system: Mus musculus; assay: In vivo antitumor activity was measured in mice (P388 leukemia) at dose 200 mg/kg after intraperitoneal administration; procedure, shortened: as §1
[5] = system: Mus musculus; assay: In vivo antitumor activity was measured in mice (P388 leukemia) at dose 50 mg/kg after intraperitoneal administration; procedure, shortened: as §1
[6] = system: Mus musculus; assay: In vivo antitumor activity was measured in mice (P388 leukemia) at dose 5 mg/kg after intraperitoneal administration; procedure, shortened: as §1
[7] = system: Mus musculus; assay: In vivo antitumor activity was measured in mice (P388 leukemia) at dose 10 mg/kg after intraperitoneal administration; procedure, shortened: as §1
[8] = system: Mus musculus; assay: In vivo antitumor activity was measured in mice (P388 leukemia) at dose 2.5 mg/kg after intraperitoneal administration; procedure, shortened: as §1
[9] = system: Mus musculus; assay: In vivo antitumor activity was measured in mice (P388 leukemia) at dose 20 mg/kg after intraperitoneal administration; procedure, shortened: as §1
[10] = system: Mus musculus; assay: In vivo antitumor activity was measured in mice (P388 leukemia) at dose 0.6 mg/kg after intraperitoneal administration; procedure, shortened: as §1
[11] = system: Mus musculus; assay: IIn vivo %T/C was measured in mice (P388 leukemia) at dose 10 mg/kg after intraperitoneal administration; procedure, shortened: as §1
[12] = system: Mus musculus; assay: In vivo antitumor activity was measured in mice (P388 leukemia) at dose 1.3 mg/kg after intraperitoneal administration; procedure, shortened: as §1
[13] = system: Mus musculus; assay: In vivo antitumor activity was measured in mice (P388 leukemia) at dose 1 mg/kg after intraperitoneal administration; procedure, shortened: as §1
[14] = system: Mus musculus; assay: In vivo antitumor activity was measured in mice (P388 leukemia) at dose 0.3 mg/kg after intraperitoneal administration; procedure, shortened: as §1
[15] = system: Mus musculus; assay: In vivo antitumor activity was measured in mice (P388 leukemia) at dose 0.5 mg/kg after intraperitoneal administration; procedure, shortened: as §1
[16] = system: Mus musculus; assay: In vivo antitumor activity was measured in mice (P388 leukemia)at dose 200 mg/kg after intraperitoneal administration
Procedure, shortened: (§2)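 Groups of six CDF1 mice inoculated ip with 10⁶ P388 leukemia cells; ip drug treatment begun 24 h after inoculation, listed dose given once a day for 1 and 5 days. Endpoint: median survival time of treated group divided by that of tumor controls ×100 (% T/C).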

[17] = system: Mus musculus; assay: In vivo antitumor activity was measured in mice (P388 leukemia)at dose 100 mg/kg after intraperitoneal administration; procedure, shortened: as §2

Row | SMILES | IC50 [1] | ID50 [1] | T/C [2] | T/C [3] | T/C [4] | T/C [6] | also measured
1 | CCOC(/C=C/c1ccccc1)c1ccc(C(C)C)cc(=O)c1O (stereo not given) | – | – | 112% | 0% | 100% | – | –
2 | COc1cc(C(C)C)ccc(C2OCCc3ccccc32)c1=O (stereo not given) | 29 µg/mL (≈ 93.4 µM) | 93000 nM | 92% | 98% | 94% | – | –
3 | COc1cc(C(C)C)cccc1=O | 49.5 µg/mL (≈ 278 µM) | 278000 nM | 108% | – | 0% | – | T/C [5]: 106%
4 | CCOC(c1ccccc1)c1ccc(C(C)C)cc(=O)c1O (stereo not given) | 0.3 µg/mL (≈ 1.01 µM) | 1000 nM | 102% | 0% | – | – | –
5 | COc1c(C2OCCc3ccccc32)ccc(C(C)C)cc1=O (stereo not given) | 18 µg/mL (≈ 58 µM) | 58000 nM | 93% | 98% | 88% | – | –
6 | Cc1ccccc1C(c1ccc(C(C)C)cc(=O)c1O)c1ccc(C(C)C)cc(=O)c1O | – | – | – | – | – | 156% | T/C [9]: 158%; T/C [8]: 137%
7 | O=c1ccccc(C2OCCc3ccccc32)c1O (stereo not given) | 0.5 µg/mL (≈ 1.97 µM) | 1600 nM | 104% | 0% | 96% | – | –
8 | CC(C)c1ccc(Cc2ccccc2)c(O)c(=O)c1 | 0.5 µg/mL (≈ 1.97 µM) | 2000 nM | 94% | 88% | – | – | –
9 | COc1ccccc1C(c1ccc(C(C)C)cc(=O)c1O)c1ccc(C(C)C)cc(=O)c1O | – | – | – | – | – | 151% | T/C [9]: 0%; T/C [11]: 162%
10 | C/C=C/C(OCC)c1ccc(C(C)C)cc(=O)c1O (stereo not given) | 1.2 µg/mL (≈ 4.57 µM) | 4500 nM | 101% | 115% | 116% | – | –
11 | CCOC(c1ccc(N(C)C)cc1)c1ccc(C(C)C)cc(=O)c1O (stereo not given) | 0.6 µg/mL (≈ 1.76 µM) | 1700 nM | – | 0% | 128% | – | –
12 | CC(C)c1ccc(C2OCCc3ccccc32)c(O)c(=O)c1 (stereo not given) | 0.5 µg/mL (≈ 1.69 µM) | 1700 nM | 127% | 108% | 126% | – | T/C [5]: 128%
13 | COc1cc2c(c(OC)c1OC)-c1ccc(OC)c(=O)cc1[C@@H](NC(C)=O)CC2 [COLCHICINE] | 2.2 µg/mL (≈ 5.51 µM) | 6000 nM | – | – | – | – | T/C [13]: 166%; T/C [14]: 142%; T/C [15]: 160%
14 | CC(C)c1cccc(=O)c(O)c1 [HINOKITIOL] | 0.5 µg/mL (≈ 3.04 µM) | 3600 nM | – | 0% | – | – | T/C [16]: 62%; T/C [17]: 100%; T/C [5]: 103%

More lines, main results first:

Row | IC50 [1] | SMILES | ID50 [1] | T/C [2] | T/C [3] | T/C [4] | T/C [6] | also measured
15 | 1.4 µg/mL (≈ 4.24 µM) | CC(C)c1ccc(C(c2ccccc2)c2ccccc2)c(O)c(=O)c1 | 4200 nM | 119% | – | – | – | –
16 | 0.5 µg/mL (≈ 1.52 µM) | CCOC(c1ccc(OC)cc1)c1ccc(C(C)C)cc(=O)c1O (stereo not given) | 1500 nM | – | 140% | 128% | – | –
17 | 0.3 µg/mL (≈ 0.901 µM) | CCOC(c1ccc(Cl)cc1)c1ccc(C(C)C)cc(=O)c1O (stereo not given) | 900 nM | 99% | 0% | 109% | – | –
18 | 1.5 µg/mL (≈ 3.48 µM) | Cc1ccc(C(c2ccc(C(C)C)cc(=O)c2O)c2ccc(C(C)C)cc(=O)c2O)cc1 | 3400 nM | – | – | – | 147% | –
19 | 0.3 µg/mL (≈ 0.629 µM) | COc1ccc(C(c2ccc(C(C)C)cc(=O)c2O)c2ccc(C(C)C)cc(=O)c2O)cc1OC | 600 nM | – | – | – | 156% | T/C [7]: 158%; T/C [8]: 137%
20 | 2 µg/mL (≈ 4.43 µM) | CC(C)c1ccc(C(c2ccc(Cl)cc2)c2ccc(C(C)C)cc(=O)c2O)c(O)c(=O)c1 | 4400 nM | – | – | – | 141% | –
21 | 0.5 µg/mL (≈ 1.12 µM) | COc1ccc(C(c2ccc(C(C)C)cc(=O)c2O)c2ccc(C(C)C)cc(=O)c2O)cc1 | 1100 nM | – | – | – | – | T/C [10]: 127%; T/C [8]: 134%
22 | 0.3 µg/mL (≈ 0.672 µM) | COc1ccc(C(c2cc(C(C)C)ccc(=O)c2O)c2cc(C(C)C)ccc(=O)c2O)cc1 | 600 nM | – | – | – | 156% | –
23 | 1.1 µg/mL (≈ 2.46 µM) | COc1cccc(C(c2ccc(C(C)C)cc(=O)c2O)c2ccc(C(C)C)cc(=O)c2O)c1 | 2400 nM | – | – | – | 134% | T/C [7]: 134%; T/C [8]: 142%
24 | 6.2 µg/mL (≈ 19.8 µM) | CCOC(c1ccc(C)cc1)c1ccc(C(C)C)cc(=O)c1O (stereo not given) | 9900 nM | 105% | – | 105% | – | –
25 | 0.7 µg/mL (≈ 1.52 µM) | CC(C)c1ccc(C(c2ccc(N(C)C)cc2)c2ccc(C(C)C)cc(=O)c2O)c(O)c(=O)c1 | 1500 nM | – | – | – | 173% | T/C [7]: 177%
26 | 0.3 µg/mL (≈ 0.72 µM) | CC(C)c1ccc(C(c2ccccc2)c2ccc(C(C)C)cc(=O)c2O)c(O)c(=O)c1 | 700 nM | – | – | – | – | T/C [12]: 132%; T/C [8]: 150%
